This note sets out measurements from ChEMBL document CHEMBL1828576, “Synthesis of new six- and seven-membered 1-N-iminosugars as promising glycosidase inhibitors” (Bioorg Med Chem, 2011).

In experiment [1] the test system is Canavalia ensiformis. Briefly: Inhibition of jack bean N-acetyl-beta-D-glucosaminidase assessed as p-nitrophenol release at 1 mM pre-incubated for 1 hr by Lineweaver-Burk plot analysis. In short, it runs like this:
(§1)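 Each enzyme was pre-incubated with inhibitor (10 µM to 1000 µM) at its optimal pH for 1 h at 37 °C. Hydrolysis was initiated with 2 mM p-nitrophenyl glycopyranoside substrate prepared in 0.025 M citrate, pH 4.0, and quenched with 0.05 M borate, pH 9.8. p-Nitrophenol was read at 405 nm, with controls lacking inhibitor run in parallel. Ki and mode of inhibition were derived from Lineweaver–Burk plots.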

Experiment [2] is described as follows: Inhibition of Geobacillus toebii BK1 alpha-galactosidase assessed as residual hydrolysis of p-nitrophenyl-alpha-D-galactopyranoside pre-incubated for 1 hr by Lineweaver-Burk plot analysis. A digest of the protocol:
(§2)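 The enzyme was pre-incubated with inhibitor (10 µM to 1000 µM) for 1 h at 60 °C at the enzyme's optimal pH. The reaction was started with 2 mM p-nitrophenyl glycopyranoside made up in 0.025 M citrate buffer, pH 4.0. It was stopped with 0.05 M borate buffer, pH 9.8, and released p-nitrophenol was read at 405 nm against inhibitor-free controls. Ki and inhibition type came from Lineweaver–Burk plots.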

Experiment [3] has as its system Geobacillus toebii. Put plainly: Competitive inhibition of Geobacillus toebii BK1 alpha-galactosidase assessed as residual hydrolysis of p-nitrophenyl-alpha-D-galactopyranoside pre-incubated for 1 hr by Lineweaver-Burk plot analysis. In short, it runs like this: as §2
The test system of experiment [4] is Saccharomyces cerevisiae. Put plainly: Inhibition of baker's yeast alpha-glucosidase assessed as residual hydrolysis of p-nitrophenyl-alpha-D-glucopyranoside at 1 mM pre-incubated for 1 hr by Lineweaver-Burk plot analysis. A digest of the protocol: as §1
The subject of experiment [5] is Prunus dulcis. Briefly: Inhibition of almond seed beta-glucosidase assessed as residual hydrolysis of p-nitrophenyl-beta-D-glucopyranoside at 1 mM pre-incubated for 1 hr by Lineweaver-Burk plot analysis. A digest of the protocol: as §1
Experiment [6] can be described thus: Inhibition of Geobacillus toebii BK1 alpha-galactosidase assessed as residual hydrolysis of p-nitrophenyl-alpha-D-galactopyranoside pre-incubated for 1 hr by spectrometric analysis. A digest of the protocol:
as §2

In experiment [7] the test system is Canavalia ensiformis. Put plainly: Inhibition of jack bean alpha-mannosidase assessed as residual hydrolysis of p-nitrophenyl-alpha-D-mannopyranoside at 1 mM pre-incubated for 1 hr by Lineweaver-Burk plot analysis. In short, it runs like this:
as §1

Experiment [8] has as its system Canavalia ensiformis. Briefly: Inhibition of jack bean N-acetyl-beta-D-glucosaminidase assessed as p-nitrophenol release at 1 mM pre-incubated for 1 hr by spectrometric analysis. In short, it runs like this:
as §1

Experiment [9] deals with Prunus dulcis. Put plainly: Inhibition of almond seed beta-galactosidase assessed as residual hydrolysis of p-nitrophenyl-beta-D-galactopyranoside at 1 mM pre-incubated for 1 hr by Lineweaver-Burk plot analysis. In short, it runs like this:
as §1

A short description of experiment [10]: Inhibition of sweet almond beta-glucosidase. On the set-up: species or system Prunus dulcis. A digest of the protocol:
as §1

Experiment [11] concerns Geobacillus toebii. Briefly: Inhibition of Geobacillus toebii BK1 alpha-galactosidase assessed as residual hydrolysis of p-nitrophenyl-alpha-D-galactopyranoside at 1 mM pre-incubated for 1 hr by Lineweaver-Burk plot analysis. In short, it runs like this: as §2
Experiment [12] can be described thus: Inhibition of baker's yeast alpha-glucosidase assessed as residual hydrolysis of p-nitrophenyl-alpha-D-glucopyranoside pre-incubated for 1 hr by Lineweaver-Burk plot analysis. On the set-up: species or system Saccharomyces cerevisiae. In short, it runs like this: as §1
A short description of experiment [13]: Inhibition of baker's yeast alpha-glucosidase assessed as residual hydrolysis of p-nitrophenyl-alpha-D-glucopyranoside pre-incubated for 1 hr by spectrometric analysis. Set-up: species or system Saccharomyces cerevisiae. In short, it runs like this:
as §1

Active and inactive are the calls of the source. The calls are words filed in the database; no cut-off is given here.

Regarding `CN1C[C@@H](CCO)[C@@H](O)[C@H](O)C1`, the inhibition result in experiment [1], in experiment [4], in [5], in experiment [7] and in [9] was “inactive” each time. Further, the Ki (commonly a dissociation constant, usually derived from enzyme kinetics or from competition with a known ligand) in experiment [2] is 54 µM. Further, in [3], the inhibition (commonly the drop in the measured response relative to a control, in per cent) is “Active”. For the same compound, in experiment [6], the concentration for half-maximal inhibition (IC50) (as a rule, the midpoint of a concentration-inhibition curve) is 50 µM. For the same compound, in [8], the inhibition is below 50%.

As for `OCC[C@@H]1CNC[C@@H](O)[C@@H]1O`, the inhibition entry in [1], in experiment [4], in [5], in experiment [7] and in experiment [9] was “inactive” each time. In addition, the inhibitory constant (Ki) in [2] was 66 µM. Further, the inhibition result in experiment [3] was “Active”. In addition, the IC50 in experiment [6] amounted to 65 µM. For the same compound, the inhibition in [8] was below 50%.

`OC[C@H]1CNC[C@@H](O)[C@@H]1O` [AFEGOSTAT]: in experiment [10], the Ki is 0.11 µM.

With `OCC[C@@H]1CNC[C@H](O)[C@@H](O)[C@@H]1O`, the inhibition entry in experiment [11], in [1], in experiment [5], in experiment [7] and in experiment [9] was “inactive” throughout. The inhibition constant (Ki) in experiment [12] worked out at 131 µM. In [13], the 50% inhibitory concentration (IC50) was found to be 675 µM. The inhibition in experiment [8] was below 50%.
